Tests used:
Rattus norvegicus [1] = experiment: Percent inhibition of the Angiotensin-II (0.1 micro g/kg, iv) induced pressor response after 3 hours of administration (3 mg/kg po) in rats; format: functional
Procedure, shortened: (§1)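 Conscious male Sprague-Dawley rats dosed orally with test compound; pressor response to AII challenge (0.1 µg/kg iv) measured at 3 and 7 h after dosing and expressed as percent inhibition. Duplicate experiments, with n = 3 for some compounds; variation in % inhibition under 30%.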

[2] = target: T1, Angiotensin II receptor (Rattus norvegicus) (UniProt P29089+P25095+P35351); experiment: Percent inhibition of the Angiotensin-II (0.1micro g/kg, iv) induced pressor response after 7 hours of administration (3 mg/kg po) in rats; format: functional, organism-based; procedure, shortened: as §1
[3] = target: T1, Angiotensin II receptor (Rattus norvegicus); experiment: Percent inhibition of the Angiotensin-II (0.1ug/kg, iv) induced pressor response after 7 hours of administration (1 mg/kg po) in rats; format: functional, organism-based; procedure, shortened: as §1
[4] = target: T1, Angiotensin II receptor (Rattus norvegicus); experiment: Percent inhibition of the Angiotensin-II (0.1ug/kg, iv) induced pressor response after 3 hours of administration (1 mg/kg po) in rats; format: functional, organism-based; procedure, shortened: as §1
[5] = target: T2, Type-1 angiotensin II receptor (Bos taurus, UniProt P25104); experiment: Inhibition of specific binding of [125 I ] Angiotensin-II (0.2 nM) to bovine adrenal cortex; format: tissue-based
T2 sequence (P25104 whole entry): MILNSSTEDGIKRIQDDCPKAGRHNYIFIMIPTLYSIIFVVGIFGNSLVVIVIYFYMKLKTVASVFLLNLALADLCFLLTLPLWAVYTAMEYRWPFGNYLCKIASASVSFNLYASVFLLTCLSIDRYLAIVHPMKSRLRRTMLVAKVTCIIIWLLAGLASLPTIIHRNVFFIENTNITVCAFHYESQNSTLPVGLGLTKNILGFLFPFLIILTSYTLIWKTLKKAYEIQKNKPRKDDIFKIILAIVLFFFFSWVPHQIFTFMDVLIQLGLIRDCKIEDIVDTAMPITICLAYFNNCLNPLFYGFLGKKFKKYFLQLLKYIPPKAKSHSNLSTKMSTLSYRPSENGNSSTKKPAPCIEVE

Oryctolagus cuniculus = species: Oryctolagus cuniculus; experiment: Concentration required for inhibition of Angiotensin-II induced rabbit aorta strips contraction; format: functional
Procedure, shortened: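 Isolated rabbit aortic strips contracted with AII (10 nM); test compound inhibition measured from concentration-inhibition curves, n = 6-8; IC50 is the concentration halving the AII-induced contraction.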

Rattus norvegicus [6] = experiment: Percent inhibition of the Angiotensin-II (0.1micro g/kg, iv) induced pressor response after 3 hours of administration (10 mg/kg po) in rats; format: functional; procedure, shortened: as §1
Rattus norvegicus [7] = experiment: Percent inhibition of the Angiotensin-II (0.1micro g/kg, iv) induced pressor response after 7 hours of administration (10 mg/kg po) in rats; format: functional; procedure, shortened: as §1
[8] = target: T1, Angiotensin II receptor (Rattus norvegicus); experiment: Percent inhibition of the Angiotensin-II (0.1ug/kg, iv) induced pressor response after 3 hours of administration (3 mg/kg po) in rats; format: functional, organism-based; procedure, shortened: as §1
Rattus norvegicus [9] = experiment: Percent inhibition of the Angiotensin-II (0.1 micro g/kg, iv) induced pressor response after 7 hours of administration (1 mg/kg po) in rats; format: functional; procedure, shortened: as §1
Rattus norvegicus [10] = experiment: Percent inhibition of the Angiotensin-II (0.1micro g/kg, iv) induced pressor response after 7 hours of administration (1 mg/kg po) in rats.; format: functional; procedure, shortened: as §1
Rattus norvegicus [11] = experiment: Percent inhibition of the Angiotensin-II (0.1micro g/kg, iv) induced pressor response after 7 hours of administration (1 mg/kg po) in rats; format: functional; procedure, shortened: as §1
Rattus norvegicus [12] = experiment: Percent inhibition of the Angiotensin-II (0.1micro g/kg, iv) induced pressor response after 7 hours of administration (1 mg/kg po) in rat; format: functional; procedure, shortened: as §1

SMILES | inhibition [2] | inhibition [3] | inhibition [4] | IC50 [5] | inhibition [8] | also measured
CCc1nc2cccc(C(=O)O)c2n1Cc1ccc(-c2ccccc2-c2nn[nH]n2)cc1 | 95% | 62% | 79% |  |  | Inhibition (Rattus norvegicus [1]): 96%
CCOc1nc2cccc(C(=O)O)c2n1Cc1ccc(-c2ccccc2-c2nnn[nH]2)cc1 | 100% | 92% | 100% | 110 nM | 100% | IC50 (Oryctolagus cuniculus): 0.2 nM; Inhibition (Rattus norvegicus [6]): 100%; Inhibition (Rattus norvegicus [7]): 100%
CCCCNc1nc2cccc(C(=O)O)c2n1Cc1ccc(-c2ccccc2-c2nn[nH]n2)cc1 | 61% |  | 38% |  | 52% | Inhibition (Rattus norvegicus [9]): 19%
CCNc1nc2cccc(C(=O)O)c2n1Cc1ccc(-c2ccccc2-c2nn[nH]n2)cc1 | 100% |  | 81% |  | 100% | Inhibition (Rattus norvegicus [10]): 85%
CNc1nc2cccc(C(=O)O)c2n1Cc1ccc(-c2ccccc2-c2nn[nH]n2)cc1 |  |  | 28% |  |  | Inhibition (Rattus norvegicus [11]): 49%
CNCc1nc2cccc(C(=O)O)c2n1Cc1ccc(-c2ccccc2-c2nn[nH]n2)cc1 |  |  | 42% | 800 nM |  | Inhibition (Rattus norvegicus [12]): 50%

Source: ChEMBL document CHEMBL1126750, “Nonpeptide angiotensin II receptor antagonists. Synthesis and biological activity of benzimidazolecarboxylic acids” (J Med Chem, 1993)
